{
  "source": "paper PMC7416082",
  "about": "(Journal of Inorganic Biochemistry, 2020)",
  "key": {"CT DNA": {"test_system": "CT DNA", "assay": "CT DNA binding studies by cyclic voltammetry", "set-up": "species or system calf", "conditions": "for Epa(f), anodic potential / Epc(f), cathodic potential / Epa(b), anodic potential / Epc(b), cathodic potential: Co(II)/Co(I) couple, DMSO/buffer; for Epa(f), anodic potential / Epc(f), cathodic potential: absence of CT DNA; for Epa(b), anodic potential / Epc(b), cathodic potential: presence of CT DNA; for Kr/Kox, ratio of equilibrium DNA-binding constants of reduced and oxidized form: Eq. S3; for ΔEpa = Epa(b) − Epa(f) / ΔEpc = Epc(b) − Epc(f): shift upon addition of CT DNA"}, "CT DNA-EB conjugate": {"test_system": "CT DNA-EB conjugate", "assay": "EB-displacement studies", "type": "binding, calf", "conditions": "for quenching constant kq (EB-DNA): τo = 23 ns", "procedure,_shortened": "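CT DNA pre-bound with ethidium bromide in citrate/NaCl buffer, pH 7.0, at room temperature. Test compound was added from a DMSO stock (≤5% v/v DMSO final), and the decrease in EB-DNA emission at 592 nm was monitored. KSV was obtained by Stern-Volmer analysis. kq was calculated from KSV using a literature EB-DNA lifetime τo = 23 ns.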"}, "[1]": {"molecular_target": "T1, bovine serum albumin (BSA) (Bos taurus, UniProt P02769)", "T1 sequence (P02769 25-607)": "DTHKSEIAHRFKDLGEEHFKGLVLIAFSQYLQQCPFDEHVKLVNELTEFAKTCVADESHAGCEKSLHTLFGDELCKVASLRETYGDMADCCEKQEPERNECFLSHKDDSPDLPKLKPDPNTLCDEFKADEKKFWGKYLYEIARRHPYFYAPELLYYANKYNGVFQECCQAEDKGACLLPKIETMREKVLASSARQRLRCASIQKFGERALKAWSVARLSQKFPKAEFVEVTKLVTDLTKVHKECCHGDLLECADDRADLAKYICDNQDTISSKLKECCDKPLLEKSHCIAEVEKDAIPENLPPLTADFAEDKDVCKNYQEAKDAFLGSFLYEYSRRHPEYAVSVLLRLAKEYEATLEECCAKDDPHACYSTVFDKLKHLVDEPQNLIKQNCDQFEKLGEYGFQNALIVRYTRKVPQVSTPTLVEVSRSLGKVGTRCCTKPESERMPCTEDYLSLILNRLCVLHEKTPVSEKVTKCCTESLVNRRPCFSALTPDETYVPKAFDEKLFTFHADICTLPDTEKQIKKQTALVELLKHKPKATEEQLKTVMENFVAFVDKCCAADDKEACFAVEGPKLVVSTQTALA", "assay": "BSA tryptophan fluorescence quenching", "type": "binding", "conditions": "for K(BSA), SA-binding constant: Scatchard equation; for % relative fluorescence intensity (I/Io, %) of BSA remaining: λem 345 nm, % of the initial BSA fluorescence; for kq(BSA), SA-quenching constant: τo = 10^−8 s"}, "[2]": {"molecular_target": "T2, human serum albumin (HSA) (Homo sapiens, UniProt P02768)", "T2 sequence (P02768 25-609)": "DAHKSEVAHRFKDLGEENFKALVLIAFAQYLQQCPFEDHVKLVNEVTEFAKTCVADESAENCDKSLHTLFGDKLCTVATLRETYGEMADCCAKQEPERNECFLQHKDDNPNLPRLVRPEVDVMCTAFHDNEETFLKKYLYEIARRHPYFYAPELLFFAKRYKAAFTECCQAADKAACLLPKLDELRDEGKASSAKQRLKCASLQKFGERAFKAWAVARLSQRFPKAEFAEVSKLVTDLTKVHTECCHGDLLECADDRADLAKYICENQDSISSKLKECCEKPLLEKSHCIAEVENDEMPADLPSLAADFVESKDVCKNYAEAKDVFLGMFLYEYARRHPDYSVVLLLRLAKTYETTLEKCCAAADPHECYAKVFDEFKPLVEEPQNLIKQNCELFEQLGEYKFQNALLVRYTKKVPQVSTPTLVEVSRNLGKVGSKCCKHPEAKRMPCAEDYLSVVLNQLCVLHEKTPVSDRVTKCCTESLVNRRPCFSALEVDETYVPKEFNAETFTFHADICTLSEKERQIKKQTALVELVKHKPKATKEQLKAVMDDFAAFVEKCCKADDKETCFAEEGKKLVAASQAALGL", "assay": "HSA tryptophan fluorescence quenching", "type": "binding", "conditions": "for K(HSA), SA-binding constant: Scatchard equation; for % relative fluorescence intensity (I/Io, %) of HSA remaining: λem 340 nm, % of the initial HSA fluorescence; for kq(HSA), SA-quenching constant: τo = 10^−8 s"}, "[3]": {"molecular_target": "T1, bovine serum albumin (BSA)", "assay": "BSA competitive studies with site-markers warfarin and ibuprofen", "type": "binding", "conditions": "for BSA-binding constant K, marker: ibuprofen: presence of ibuprofen; for BSA-binding constant K, marker: warfarin: presence of warfarin; for BSA binding site from competition with site-markers: change of K(BSA) with warfarin / ibuprofen"}, "[4]": {"molecular_target": "T2, human serum albumin (HSA)", "assay": "HSA competitive studies with site-markers warfarin and ibuprofen", "type": "binding", "conditions": "for HSA-binding constant K, marker: ibuprofen: presence of ibuprofen; for HSA-binding constant K, marker: warfarin: presence of warfarin"}, "[5]": {"assay": "Solubility and stability of the isolated complexes", "type": "physicochemical"}},
  "data": [
    {"substance": "[Co2(μ-indo-O,O′)2(indo-O)2(bipy)2(μ-H2O)]·3.3MeOH [complex 2]", "values": [
      {"measurement": "Epa(f), anodic potential", "setting": "CT DNA", "value": "−475", "unit": "mV"},
      {"measurement": "Epc(f), cathodic potential", "setting": "CT DNA", "value": "−712", "unit": "mV"},
      {"measurement": "Epa(b), anodic potential", "setting": "CT DNA", "value": "−520", "unit": "mV"},
      {"measurement": "Epc(b), cathodic potential", "setting": "CT DNA", "value": "−675", "unit": "mV"},
      {"measurement": "Kr/Kox, ratio of equilibrium DNA-binding constants of reduced and oxidized form", "setting": "CT DNA", "value": 0.93},
      {"measurement": "ΔEpa = Epa(b) − Epa(f)", "setting": "CT DNA", "value": "−45", "unit": "mV"},
      {"measurement": "ΔEpc = Epc(b) − Epc(f)", "setting": "CT DNA", "value": "+37 mV"},
      {"measurement": "Stern-Volmer constant KSV (EB-DNA)", "setting": "CT DNA-EB conjugate", "value": "1.63(±0.05) × 10^5 M^−1"},
      {"measurement": "quenching constant kq (EB-DNA)", "setting": "CT DNA-EB conjugate", "value": "7.07(±0.20) × 10^12 M^−1 s^−1"},
      {"measurement": "K(BSA), SA-binding constant", "setting": "[1]", "value": "6.77(±0.26) × 10^5 M^−1"},
      {"measurement": "% relative fluorescence intensity (I/Io, %) of BSA remaining", "setting": "[1]", "value": 7.2, "unit": "%"},
      {"measurement": "kq(BSA), SA-quenching constant", "setting": "[1]", "value": "7.14(±0.12) × 10^13 M^−1 s^−1"},
      {"measurement": "K(HSA), SA-binding constant", "setting": "[2]", "value": "1.20(±0.05) × 10^6 M^−1"},
      {"measurement": "% relative fluorescence intensity (I/Io, %) of HSA remaining", "setting": "[2]", "value": 5.1, "unit": "%"},
      {"measurement": "kq(HSA), SA-quenching constant", "setting": "[2]", "value": "8.49(±0.25) × 10^13 M^−1 s^−1"},
      {"measurement": "BSA-binding constant K, no marker", "setting": "[3]", "value": "6.77(±0.26) × 10^5 M^−1"},
      {"measurement": "BSA-binding constant K, marker: ibuprofen", "setting": "[3]", "value": "3.50(±0.13) × 10^5 M^−1"},
      {"measurement": "BSA-binding constant K, marker: warfarin", "setting": "[3]", "value": "5.48(±0.13) × 10^5 M^−1"},
      {"measurement": "BSA binding site from competition with site-markers", "setting": "[3]", "value": "preference for the Sudlow's site 2 in subdomain IIIA"},
      {"measurement": "HSA-binding constant K, no marker", "setting": "[4]", "value": "8.82(±0.30) × 10^5 M^−1"},
      {"measurement": "HSA-binding constant K, marker: ibuprofen", "setting": "[4]", "value": "1.41(±0.09) × 10^5 M^−1"},
      {"measurement": "HSA-binding constant K, marker: warfarin", "setting": "[4]", "value": "4.62(±0.16) × 10^5 M^−1"},
      {"measurement": "Solubility", "setting": "[5]", "value": "soluble in DMSO and DMF"}
    ]},
    {"substance": "[Co(indo-O,O′)2(phen)] [complex 4]", "values": [
      {"measurement": "Epa(f), anodic potential", "setting": "CT DNA", "value": "−440", "unit": "mV"},
      {"measurement": "Epc(f), cathodic potential", "setting": "CT DNA", "value": "−720", "unit": "mV"},
      {"measurement": "Epa(b), anodic potential", "setting": "CT DNA", "value": "−500", "unit": "mV"},
      {"measurement": "Epc(b), cathodic potential", "setting": "CT DNA", "value": "−680", "unit": "mV"},
      {"measurement": "Kr/Kox, ratio of equilibrium DNA-binding constants of reduced and oxidized form", "setting": "CT DNA", "value": 0.84},
      {"measurement": "ΔEpa = Epa(b) − Epa(f)", "setting": "CT DNA", "value": "−60", "unit": "mV"},
      {"measurement": "ΔEpc = Epc(b) − Epc(f)", "setting": "CT DNA", "value": "+40 mV"},
      {"measurement": "Stern-Volmer constant KSV (EB-DNA)", "setting": "CT DNA-EB conjugate", "value": "1.76(±0.04) × 10^5 M^−1"},
      {"measurement": "quenching constant kq (EB-DNA)", "setting": "CT DNA-EB conjugate", "value": "7.65(±0.17) × 10^12 M^−1 s^−1"},
      {"measurement": "K(BSA), SA-binding constant", "setting": "[1]", "value": "4.27(±0.22) × 10^5 M^−1"},
      {"measurement": "% relative fluorescence intensity (I/Io, %) of BSA remaining", "setting": "[1]", "value": 26.5, "unit": "%"},
      {"measurement": "kq(BSA), SA-quenching constant", "setting": "[1]", "value": "1.37(±0.06) × 10^13 M^−1 s^−1"},
      {"measurement": "K(HSA), SA-binding constant", "setting": "[2]", "value": "7.37(±0.35) × 10^5 M^−1"},
      {"measurement": "% relative fluorescence intensity (I/Io, %) of HSA remaining", "setting": "[2]", "value": 21.2, "unit": "%"},
      {"measurement": "kq(HSA), SA-quenching constant", "setting": "[2]", "value": "1.83(±0.12) × 10^13 M^−1 s^−1"},
      {"measurement": "BSA-binding constant K, no marker", "setting": "[3]", "value": "4.27(±0.22) × 10^5 M^−1"},
      {"measurement": "BSA-binding constant K, marker: ibuprofen", "setting": "[3]", "value": "1.19(±0.05) × 10^5 M^−1"},
      {"measurement": "BSA-binding constant K, marker: warfarin", "setting": "[3]", "value": "2.23(±0.08) × 10^5 M^−1"},
      {"measurement": "HSA-binding constant K, no marker", "setting": "[4]", "value": "1.20(±0.05) × 10^6 M^−1"},
      {"measurement": "HSA-binding constant K, marker: ibuprofen", "setting": "[4]", "value": "3.42(±0.11) × 10^5 M^−1"},
      {"measurement": "HSA-binding constant K, marker: warfarin", "setting": "[4]", "value": "5.72(±0.18) × 10^5 M^−1"},
      {"measurement": "HSA binding site from competition with site-markers", "setting": "[4]; change of K(HSA) with warfarin / ibuprofen", "value": "evident preference for the Sudlow's site 2 in subdomain IIIA"},
      {"measurement": "Solubility", "setting": "[5]", "value": "soluble in DMSO and DMF"}
    ]},
    {"substance": "[Co(indo-O)2(H2O)2(μ-Cl)]n·n(MeOH·H2O) [complex 1]", "values": [
      {"measurement": "Epa(f), anodic potential", "setting": "CT DNA", "value": "−495", "unit": "mV"},
      {"measurement": "Epc(f), cathodic potential", "setting": "CT DNA", "value": "−690", "unit": "mV"},
      {"measurement": "Epa(b), anodic potential", "setting": "CT DNA", "value": "−480", "unit": "mV"},
      {"measurement": "Epc(b), cathodic potential", "setting": "CT DNA", "value": "−700", "unit": "mV"},
      {"measurement": "Kr/Kox, ratio of equilibrium DNA-binding constants of reduced and oxidized form", "setting": "CT DNA", "value": 1.04},
      {"measurement": "ΔEpa = Epa(b) − Epa(f)", "setting": "CT DNA", "value": "+15 mV"},
      {"measurement": "ΔEpc = Epc(b) − Epc(f)", "setting": "CT DNA", "value": "−10", "unit": "mV"},
      {"measurement": "Stern-Volmer constant KSV (EB-DNA)", "setting": "CT DNA-EB conjugate", "value": "1.39(±0.05) × 10^5 M^−1"},
      {"measurement": "quenching constant kq (EB-DNA)", "setting": "CT DNA-EB conjugate", "value": "6.03(±0.23) × 10^12 M^−1 s^−1"},
      {"measurement": "K(BSA), SA-binding constant", "setting": "[1]", "value": "3.72(±0.12) × 10^5 M^−1"},
      {"measurement": "% relative fluorescence intensity (I/Io, %) of BSA remaining", "setting": "[1]", "value": 33.5, "unit": "%"},
      {"measurement": "kq(BSA), SA-quenching constant", "setting": "[1]", "value": "1.04(±0.07) × 10^13 M^−1 s^−1"},
      {"measurement": "K(HSA), SA-binding constant", "setting": "[2]", "value": "7.06(±0.31) × 10^5 M^−1"},
      {"measurement": "% relative fluorescence intensity (I/Io, %) of HSA remaining", "setting": "[2]", "value": 28.8, "unit": "%"},
      {"measurement": "kq(HSA), SA-quenching constant", "setting": "[2]", "value": "9.01(±0.28) × 10^12 M^−1 s^−1"},
      {"measurement": "BSA-binding constant K, no marker", "setting": "[3]", "value": "3.72(±0.12) × 10^5 M^−1"},
      {"measurement": "BSA-binding constant K, marker: ibuprofen", "setting": "[3]", "value": "1.56(±0.08) × 10^5 M^−1"},
      {"measurement": "BSA-binding constant K, marker: warfarin", "setting": "[3]", "value": "4.50(±0.24) × 10^5 M^−1"},
      {"measurement": "BSA binding site from competition with site-markers", "setting": "[3]", "value": "preference for the Sudlow's site 2 in subdomain IIIA"},
      {"measurement": "HSA-binding constant K, no marker", "setting": "[4]", "value": "7.06(±0.31) × 10^5 M^−1"},
      {"measurement": "HSA-binding constant K, marker: ibuprofen", "setting": "[4]", "value": "2.72(±0.10) × 10^5 M^−1"},
      {"measurement": "HSA-binding constant K, marker: warfarin", "setting": "[4]", "value": "4.18(±0.11) × 10^5 M^−1"},
      {"measurement": "Solubility", "setting": "[5]", "value": "soluble in DMSO and DMF"}
    ]}
  ]
}
